NALP3 yeast inh: inhibitors of NALP3 inflammasome in yeast; hit rate 0.39% among 330,000; inhibition, % at 10 µM; AID 2825; Yeast reconstituted NLRP3/ASC/caspase-1, beta-gal luminescence, 24 h;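 active means inhibition of 50% or more; inactive means inhibition below 50%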
PolyA inh: blocks polyadenylation in yeast reporter cells; S. cerevisiae SKY197-pL101 polyadenylation reporter, beta-gal luminescence; efflux-impaired pdr1/pdr3 knockout yeast; score 100 = 6 SD above DMSO; activity score, % at 12 µM; hit rate 0.02% among 300,000;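 active means lowest replicate activity score at least 50, where 100 means six control SD above control mean; inconclusive means lowest score under 50 but half or more replicates reach 50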;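 further: yeast exposed to compound for 9 h at 30 °C; higher score means more reporter readthrough which indicates perturbed polyadenylation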
ALR inh: inhibitors of human sulfhydryl oxidase ALR; purified ALR, DTT oxidation, H2O2 HRP-luminol luminescence; inhibition, % (concentration not given with the values); hit rate 3.8% among 290,000; P55789;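 active means mean replicate inhibition above about 79%, with every replicate also reaching it, limit read from the data; inconclusive means only one of the two criteria met; inactive means mean below limit and not every replicate reaching it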
Target sequence (P55789 whole entry, looked up): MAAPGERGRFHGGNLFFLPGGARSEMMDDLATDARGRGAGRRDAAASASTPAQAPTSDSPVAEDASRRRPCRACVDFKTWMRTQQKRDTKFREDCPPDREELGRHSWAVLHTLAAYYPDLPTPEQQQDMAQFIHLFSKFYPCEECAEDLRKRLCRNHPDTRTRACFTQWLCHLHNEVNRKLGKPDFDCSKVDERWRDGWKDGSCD
NALP1 yeast inh: inhibitors of NALP1 inflammasome in yeast; S. cerevisiae NALP1/ASC/caspase-1 growth, X-gal OD620, 72 h; hit rate 0.61% among 280,000; inhibition, % at 10 µM; in the data active means inhibition mostly above about 24%, no sharp cut-off; inactive means mostly below about 32%
Arrestin-AP2 inh: human beta-arrestin and AP2 interaction inhibition | FITC-arrestin peptide / GST-AP2 beads, flow cytometry; AP2 beta2 appendage carries R879A mutation | inhibition, % at 10 µM | hit rate 0.31% among 340,000 | AID 504490;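 active means inhibition above a set limit, near 3 SD of compounds lacking own fluorescence, cut at about 54% in these data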
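System: GST-AP2 R879A bound to glutathione beads, E. coli-expressed. Also added: 50 nM FITC-arrestin peptide. Schedule: compound with beads 12 min RT, then probe 1 h RT. Signal: bead flow cytometry, FITC channel. Read-out basis: percent response.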
DSG3 Ab inh: blocks pemphigus antibody binding to human desmoglein-3; P32926; DSG3-coupled beads, scFv-anti-DSG3-GFP binding, flow cytometry; hits give low values; binding (percent of control), % at 10 µM; hit rate 0.48% among 310,000; AID 588358;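 active means binding more than 3 SD below its plate's average and above zero; inconclusive means below that plate limit but binding exactly zero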;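 further: hits lower antibody fragment binding to DSG3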
Numbers stand for hits; - = inactive; ? = inconclusive; . = no result given. Shown are actives, neighbours in structure and some others; about 4.6% of the full set was active somewhere.

SMILES	NALP3 yeast inh	PolyA inh	ALR inh	NALP1 yeast inh	Arrestin-AP2 inh	DSG3 Ab inh
CCOc1ccc(N)c(SSc2cc(OCC)ccc2N)c1	-	-	-	-	-	-
CCOC(=O)CCCN1CC(O)=C(c2nc(-c3ccc(Cl)cc3)cs2)C1=N	-	.	.	-	-	96
Cc1[nH]c2ccccc2c1/C=N/NC(=S)NC(C)C	-	-	99	-	-	-
COc1ccc(CCC(=O)Nc2ncc(C)s2)cc1	-	-	-	-	-	-
Cc1cccc(N(CC(=O)NCC2CCCO2)C(=O)CNS(=O)(=O)c2ccc(Cl)cc2)c1 (stereo not given)	-	-	.	-	-	-
CC1=NN(Cc2ccccc2)C(=O)C1C(c1ccccc1)C(C#N)C#N (stereo not given)	-	-	97.9	-	-	.
Cc1ccccc1-n1ncc(C(C)NS(=O)(=O)c2sccc2C)c1C (stereo not given)	-	-	-	-	-	-
O=C1OCCC1(c1ccccc1)c1ccccc1	-	.	.	.	-	-
Cc1ccc([N+](=O)[O-])cc1N=Nc1c(-c2ccc([N+](=O)[O-])cc2)[nH]n(C(N)=S)c1=O	.	-	.	-	-	-
Cc1ccc(C)n1-c1sc2c(c1C(=O)O)CCCC2	-	-	96	-	-	-
CCOc1ncccc1C(=O)NNC(=O)c1cccc(S(=O)(=O)Nc2ccc(OC)cc2)c1	-	-	-	-	-	-
Cc1ccc(C(=O)NNC(=S)Nc2cccc(Cl)c2Cl)cc1[N+](=O)[O-]	-	-	97	-	-	-
Cc1cnn(C(=O)c2cc(-c3ccccn3)nc3ccc(Cl)cc23)c1	-	-	-	41	-	-
COc1cccc(-c2cc(=O)[nH][nH]2)c1	-	-	-	-	-	-
O=C(COc1cccc(C(F)(F)F)c1)NNC(=O)c1ccc(=O)[nH]c1	-	.	-	.	-	-
O=S(=O)(c1ccc2c(c1)CCCN2)N1CCCC1	-	.	.	.	-	-
O=S(=O)(Cc1ccccc1)C(c1ccccc1)S(=O)(=O)Cc1ccccc1	.	.	.	.	.	-
CNc1nc(N)c(C(=O)C(C)(C)C)s1	-	-	99	-	-	-
CCOC(=O)C1(Cc2ccccc2)CCCN(C(=O)c2cn[nH]c2)C1 (stereo not given)	-	-	-	-	-	-
CCOc1ccc(Cc2n[nH]c(=S)n2Cc2ccccc2)cc1	-	-	95	-	-	-
CN(C)C(=O)c1c(-c2ccccc2)oc2ccc(O)cc12	-	-	98	-	-	-
O=C(NNc1nc2ccccc2s1)Nc1ccc(F)cc1	-	-	-	.	-	-
COc1cc(/C=N/NC(=S)NCc2ccco2)cc(OC)c1OC	-	-	-	-	-	-
CCCN(C(=O)c1cnccn1)c1c(N)n(Cc2ccccc2)c(=O)[nH]c1=O	-	.	.	.	-	-
CC(=O)N1CC(C(=O)Nc2ccc3c(c2)OCO3)Oc2ccccc21 (stereo not given)	-	.	-	.	-	-
SMILES	NALP3 yeast inh	PolyA inh	ALR inh	NALP1 yeast inh	Arrestin-AP2 inh	DSG3 Ab inh
CCOC(=O)c1c(NC(=O)CSc2nc3ccccc3o2)sc(C(C)=O)c1C	-	-	-	-	-	-
O=C(Nc1ccc(Cl)cc1)C1CCCN(S(=O)(=O)c2cnc[nH]2)C1 (stereo not given)	-	-	96	-	-	-
O=C(O)c1cccc2c1C(=O)c1cc([N+](=O)[O-])ccc1-2	.	.	.	.	-	-
NC(=O)NC1CCCc2c1[nH]c1ccc(Cl)cc21 (stereo not given)	-	-	98	-	-	-
CC(=O)Nc1ccc(NC(=O)CSc2nnc(-c3ccc4c(c3)OCO4)o2)cc1	-	.	-	.	-	-15
Cc1cccc(C(=O)N=c2c(C#N)cc3c(=O)n4cccc(C)c4nc3n2Cc2ccco2)c1	-	-	.	-	-	-
Cc1ccccc1CSCCNS(C)(=O)=O	-	-	-	-	-	-
C(=N\Nc1nc2ccccc2[nH]1)/c1ccncc1	-	-	98	-	-	-
COCCNC(=O)C(=O)NCC1OCCN1S(=O)(=O)c1cc(F)ccc1F (stereo not given)	-	-	.	-	-	-
COC(=O)c1c(C)oc(C)c(C(=O)OC)c1=O	-	-	-	22	-	-
CCCc1cc(-c2ccc3c(c2)COc2c4ccccc4nn2-3)on1	-	-	-	.	-	-
Cc1ccccc1C(=O)Nc1ccc(C(=O)N/N=C/c2ccncc2)cc1	-	-	-	-	-	-
CC(C)c1ccc(NC(=O)C2CCCN(S(=O)(=O)c3cnc[nH]3)C2)cc1 (stereo not given)	-	-	91	-	-	-
CN(CCCNC(=O)c1cccc(N2CCCC2=O)c1)c1ccccc1	-	-	98	-	-	-
O=C(NNc1nc2c(F)cc(F)cc2s1)C1COc2ccccc2O1 (stereo not given)	-	-	.	-	-	-
Cc1ccc(-c2cc(C(=O)N3CCCCCC3)no2)cc1	-	-	-	-	-	-
COc1cc(-c2nc3cnccn3c2Nc2ccc3c(c2)OCCO3)ccc1O	-	-	99	-	-	.
COc1ccc(CCCN2CCC(CN3CCNC(=O)C3=O)CC2)cc1OC	.	.	.	.	-	-
O=C(O)CCc1nnc(SCC(=O)Nc2cccc(C(F)(F)F)c2)[nH]c1=O	-	-	99	-	-	-
S=c1[nH]ncn1/N=C/c1cccs1	-	-	97	.	-	-
CCc1nccn1S(=O)(=O)c1ccc(Br)cc1Br	-	-	-	-	-	.
CSC[C@H]1CN(c2ccccc2)C(=O)[C@@H]1CC(=O)Nc1ccccc1	.	.	.	.	.	-
O=C(O)c1cc(N/N=C/c2ccc(-c3ccccc3)cc2)ccc1Cl	.	-	99	-	-	-
CN(C)c1ccc(/C=C(/NC(=O)c2ccccc2)C(=O)N2CCCC2)cc1	-	-	.	-	-	-
CC(C(=O)NCC(=O)Nc1ccc(F)c(F)c1F)N1CCN(Cc2ccc(C#N)cc2)CC1 (stereo not given)	-	.	-	.	-	-
CCCOC(=O)c1ccc(NC(=O)c2ccc(Br)o2)cc1	-	-	-	61.3	-	-
CCC(C(=O)OCC(=O)NCc1ccc2c(c1)OCO2)c1ccccc1 (stereo not given)	-	.	-	.	-	-

Compound activity from PubChem.
